ChEMBL document CHEMBL1139521, “Synthetic iminosugar derivatives as new potential immunosuppressive agents” (J Med Chem, 2005)

Key:
Assay type in all cases: functional
[1] = Inhibitory concentration against proliferation of mouse splenocytes was determined by measuring mitochondrial dehydrogenase activity using MTT assay
Procedure, shortened: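 Mouse splenocyte proliferation measured by a 72 h MTT assay, with mitochondrial dehydrogenase activity of surviving cells as read-out. Test agents were in acetate form. Cyclosporin A was included as a comparator. IC50 taken as the concentration giving 50% inhibition.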

Mus musculus [2] = organism: Mus musculus; test: Effect on level of IFN-gamma secretion splenocytes in mice following treatment with 25 uM compound done for 72 hr at 37 degree C
Procedure, shortened: (§1)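 Mouse spleen cells stimulated with concanavalin A in the presence of 25 µM test agent (acetate form) at 37 °C, 5% CO2 for 72 h. Cytokine levels (IL-4 or IFN-γ) in the culture supernatant measured by mouse ELISA kit. Reduction expressed relative to control. Means ± SEM of at least three independent experiments.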

Mus musculus [3] = organism: Mus musculus; test: Effect on level of IL-4 secretion in mice splenocytes following treatment with 25 uM compound done for 72 hr at 37 degree C; procedure, shortened: as §1

Row | Compound | IC50 [1] | Reduction (Mus musculus [2]) | Reduction (Mus musculus [3])
1 | OC[C@H]1N[C@H](CO)[C@H](O)C(O)[C@H]1O (stereo not given in full) | 519 µM | 75.89% | 69.2%
2 | OC[C@@H]1N[C@@H](CO)[C@H](O)C(O)[C@H]1O (stereo not given in full) | 272 µM | 51.6% | 84.6%
3 | O=C(O)[C@H]1N[C@H](CO)[C@H](O)[C@H](O)[C@H]1O | 340 µM | 31.2% | 30.8%
4 | O=C(O)[C@H]1N[C@@H](CO)[C@H](O)[C@H](O)[C@H]1O | 346 µM | 24.2% | 92.3%
5 | OC[C@@H]1N[C@H](CO)[C@H](O)[C@@H](O)[C@H]1O | 332 µM | 86.2% | 92.3%
